Assay results: ChEMBL document CHEMBL4138091, “Quinazoline based α1-adrenoreceptor antagonists with potent antiproliferative activity in human prostate cancer cell lines” (Eur J Med Chem, 2017)
The source made the active and inactive calls. The calls are words filed in the database; no cut-off is given here.

How the values were obtained:
[1] = biological target: T1, Alpha-1A adrenergic receptor (Homo sapiens, UniProt P35348); assay: Displacement of [3H]prazosin from human alpha1A adrenoceptor expressed in CHO cell membranes after 30 mins
T1 sequence (P35348 whole entry): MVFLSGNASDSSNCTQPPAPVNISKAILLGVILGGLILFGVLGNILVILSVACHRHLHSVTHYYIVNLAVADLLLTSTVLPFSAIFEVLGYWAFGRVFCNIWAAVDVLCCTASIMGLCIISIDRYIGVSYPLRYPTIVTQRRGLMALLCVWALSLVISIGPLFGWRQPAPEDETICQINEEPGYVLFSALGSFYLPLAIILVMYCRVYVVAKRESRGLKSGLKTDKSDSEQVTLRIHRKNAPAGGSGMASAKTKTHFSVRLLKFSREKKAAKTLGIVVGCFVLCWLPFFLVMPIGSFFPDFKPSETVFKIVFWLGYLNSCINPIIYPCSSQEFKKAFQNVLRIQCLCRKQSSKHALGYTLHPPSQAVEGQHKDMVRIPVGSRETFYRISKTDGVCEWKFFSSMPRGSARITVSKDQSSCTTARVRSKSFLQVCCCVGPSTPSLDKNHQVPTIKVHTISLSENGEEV

[2] = biological target: T2, Alpha-1B adrenergic receptor (Homo sapiens, UniProt P35368); assay: Displacement of [3H]prazosin from human alpha1B adrenoceptor expressed in CHO cell membranes after 30 mins
T2 sequence (P35368 whole entry): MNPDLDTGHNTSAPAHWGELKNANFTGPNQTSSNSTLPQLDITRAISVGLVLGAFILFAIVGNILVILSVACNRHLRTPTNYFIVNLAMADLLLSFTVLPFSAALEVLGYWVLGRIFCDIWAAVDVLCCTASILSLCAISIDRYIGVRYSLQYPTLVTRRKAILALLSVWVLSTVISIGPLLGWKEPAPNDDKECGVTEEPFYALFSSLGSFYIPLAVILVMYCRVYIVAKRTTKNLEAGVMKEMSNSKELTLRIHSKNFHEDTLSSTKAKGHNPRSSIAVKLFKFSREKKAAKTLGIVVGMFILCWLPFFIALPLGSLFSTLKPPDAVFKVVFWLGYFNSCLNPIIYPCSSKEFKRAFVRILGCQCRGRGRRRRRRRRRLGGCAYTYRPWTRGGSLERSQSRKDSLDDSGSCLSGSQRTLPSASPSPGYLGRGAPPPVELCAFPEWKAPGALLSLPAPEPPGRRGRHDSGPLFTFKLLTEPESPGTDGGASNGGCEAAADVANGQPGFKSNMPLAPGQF

[3] = biological target: T3, Alpha-1D adrenergic receptor (Homo sapiens, UniProt P25100); assay: Displacement of [3H]prazosin from human alpha1D adrenoceptor expressed in CHO cell membranes after 30 mins
T3 sequence (P25100 whole entry): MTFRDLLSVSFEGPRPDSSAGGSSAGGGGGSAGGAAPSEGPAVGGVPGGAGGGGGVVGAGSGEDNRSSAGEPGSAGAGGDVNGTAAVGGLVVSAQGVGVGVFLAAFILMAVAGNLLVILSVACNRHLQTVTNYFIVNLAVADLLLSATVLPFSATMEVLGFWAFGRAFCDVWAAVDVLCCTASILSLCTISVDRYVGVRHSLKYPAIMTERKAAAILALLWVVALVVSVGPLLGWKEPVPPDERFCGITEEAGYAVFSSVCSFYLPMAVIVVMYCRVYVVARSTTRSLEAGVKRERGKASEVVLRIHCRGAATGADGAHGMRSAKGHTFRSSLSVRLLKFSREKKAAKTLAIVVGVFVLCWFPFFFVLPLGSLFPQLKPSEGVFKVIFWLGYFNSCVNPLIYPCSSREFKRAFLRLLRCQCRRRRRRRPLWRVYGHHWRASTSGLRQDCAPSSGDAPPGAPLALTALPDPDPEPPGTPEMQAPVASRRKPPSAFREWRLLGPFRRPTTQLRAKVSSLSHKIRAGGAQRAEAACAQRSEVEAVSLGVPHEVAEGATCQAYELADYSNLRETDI

[4] = system: Panel NCI-60 (60 carcinoma cell lines); assay: Antiproliferative activity against human NCI60 cells at 10 uM after 48 hrs by SRB assay; format: functional, cell-based
Outline: (§1)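 NCI one-dose screen at 10 µM across 60 human tumour lines, 48 h exposure; growth given relative to no-drug control and to time-zero cell number, so 0–100 means inhibition and below 0 lethality; 100 means no inhibition.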

[5] = system: DU-145; assay: Antiproliferative activity against human DU145 cells at 0.1 to 50 uM after 120 hrs by MTT assay; format: functional, cell-based
Outline: (§2)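 DU-145, PC-3 and LNCaP cells grown in RPMI with 10% fetal calf serum, 37 °C, 5% CO₂; seeded at 5 × 10³ cells/well, exposed to 0.1–50 µM for 120 h. After PBS wash, MTT (5 mg/mL) in PBS 4 h, formazan dissolved in isopropanol, read at 570 nm. Viability as % of untreated; IC50 from at least three independent dose-response curves.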

[6] = system: PC-3; assay: Antiproliferative activity against human PC3 cells at 0.1 to 50 uM after 120 hrs by MTT assay; format: functional, cell-based; outline: as §2
[7] = system: LNCaP; assay: Antiproliferative activity against human LNCAP cells at 0.1 to 50 uM after 120 hrs by MTT assay; format: functional, cell-based; outline: as §2
[8] = system: DU-145; assay: Antiproliferative activity against human DU145 cells at 10 uM after 48 hrs by SRB assay relative to control; format: functional; outline: as §1
[9] = system: PC-3; assay: Growth inhibition of human PC3 cells at 10 uM after 48 hrs by SRB assay relative to control; format: functional; conditions: PC-3, 48 h, read-out: GI; outline: as §1
[10] = system: DU-145; assay: Antiproliferative activity against human DU145 cells after 120 hrs by MTT assay; format: functional, cell-based; conditions: DU-145, 120 h; outline: as §2
[11] = system: PC-3; assay: Antiproliferative activity against human PC3 cells after 120 hrs by MTT assay; format: functional, cell-based; conditions: PC-3, 120 h; outline: as §2
[12] = system: LNCaP; assay: Antiproliferative activity against human LNCAP cells after 120 hrs by MTT assay; format: functional, cell-based; outline: as §2
[13] = system: LNCaP; assay: Induction of necrosis in human LNCAP cells assessed as loss of plasma membrane integrity at 1 to 10 uM after 24 hrs by trypan blue staining-based Neubauer hemocytometric method; format: functional, cell-based
Outline: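 LNCaP cells seeded at 1 × 10⁶ cells/well, treated 1–10 µM for 24 h at 37 °C, 5% CO₂; scraped into PBS, mixed 1:1 with 0.5% trypan blue, counted on a Neubauer hemocytometer; percentage of stained cells from at least 3 separate counts.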

[14] = system: LNCaP; assay: Induction of apoptosis in human LNCAP cells assessed as increase in DNA fragmentation at 10 uM after 24 hrs by spectrophotometer relative to control; format: functional
Outline: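 LNCaP cells seeded at 1 × 10³ cells/well, exposed to compounds (1–10 µM range) for 24 h at 37 °C, 5% CO₂; lysed, supernatant run in Cell Death Detection ELISAplus (biotin anti-histone/peroxidase anti-DNA on streptavidin plate, ABTS substrate 20 min); absorbance 405 nm. DNA fragmentation given as fold increase, treated/untreated absorbance; mean SD of three independent experiments, t-test vs untreated.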

| SMILES | Ki [1] [nM] | Ki [2] [nM] | Ki [3] [nM] | Activity [4] | Activity [5] | Activity [6] | Activity [7] | Activity [8] [%] | inhibition of growth at 10 µM [9] [%] | IC50 [10] [nM] | IC50 [11] [nM] | IC50 [12] [nM] | Activity [13] | fold change (FC) [14] |
| --- | --- | --- | --- | --- | --- | --- | --- | --- | --- | --- | --- | --- | --- | --- |
| COc1cc2nc(N3CCC[C@@H](NC(=O)c4ccco4)C3)nc(N)c2cc1OC | 110 | 42.7 | 37.2 | inactive | inactive | inactive | inactive | – | – | – | – | – | – | – |
| COc1cc2nc(N3CCC[C@@H](NC(=O)[C@H]4COc5ccccc5O4)C3)nc(N)c2cc1OC | > 1000 | 46.8 | 295 | – | – | – | – | – | – | – | – | – | – | – |
| COc1cc2nc(N3CCC[C@@H](NC4=CC(=O)c5ccccc5C4=O)C3)nc(N)c2cc1OC | 120 | 25.1 | 33.9 | Active | – | – | – | 54 | 45.5 | 17800 | 18600 | 5780 | – | – |
| COc1cc2nc(N3CCN(C(=O)C4COc5ccccc5O4)CC3)nc(N)c2cc1OC (stereo unspecified) [DOXAZOSIN] | – | – | – | – | – | – | – | – | – | 30600 | 12100 | 10500 | inactive | 2.2 |
| COc1cc2nc(N3CCC[C@H](NC(=O)[C@@H]4COc5ccccc5O4)C3)nc(N)c2cc1OC | 33.1 | 7.41 | 13.2 | inactive | inactive | inactive | inactive | – | – | – | – | – | – | – |
